Laboratory results taken from ChEMBL document CHEMBL1157361, “Steady-state disposition of the nonpeptidic protease inhibitor tipranavir when coadministered with ritonavir” (Antimicrob Agents Chemother, 2007).

Tests used:
[1] = tested on: Plasma; test: Biodistribution in healthy human plasma assessed as Tipranavir glucuronidation conjugate H-3 level at 500 mg, po twice daily coadministered with ritonavir 200 mg, po twice daily for 21 days with additional single dose of 551 mg, po on day 7 measured 3 hrs postdose; type: ADME, organism-based; conditions: in vivo
Outline: (§1)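 Healthy male nonsmoking volunteers (9 completed) on TPV 500 mg + RTV 200 mg orally twice daily. On day 7, after a light snack 60 min earlier, they took 500 mg [14C]TPV (90 µCi) + 200 mg RTV and fasted 4 h; unlabelled dosing then resumed to day 20. Samples were stored at about –20°C until analysis.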

[2] = tested on: Plasma; test: Biodistribution in healthy human plasma assessed as Tipranavir hydroxyl metabolite H-1 level at 500 mg, po twice daily coadministered with ritonavir 200 mg, po twice daily for 21 days with additional single dose of 551 mg, po on day 7 measured 3 hrs postdose; type: ADME, organism-based; conditions: in vivo; outline: as §1
[3] = Biodistribution in healthy human feces assessed as Tipranavir hydroxyl metabolite H-1 level at 500 mg, po twice daily coadministered with ritonavir 200 mg, po twice daily for 21 days with additional single dose of 551 mg, po on day 7; type: ADME, organism-based; conditions: in vivo, 504 h; outline: as §1
[4] = tested on: Homo sapiens; test: Volume of distribution ( 0 to infinity) in healthy human plasma at 500 mg, po twice daily coadministered with ritonavir 200 mg, po twice daily for 21 days with additional single dose of 551 mg, po on day 7; type: ADME, organism-based; conditions: in vivo, 504 h; outline: as §1
[5] = tested on: Homo sapiens; test: Biodistribution in healthy human assessed as radioactive drug dose recovery at 500 mg, po twice daily coadministered with ritonavir 200 mg, po twice daily for 21 days with additional single dose of 551 mg, po on day 7; type: ADME, organism-based; conditions: in vivo, 504 h; outline: as §1
[6] = tested on: Homo sapiens; test: Volume of distribution ( 0 to infinity) in healthy human blood at 500 mg, po twice daily coadministered with ritonavir 200 mg, po twice daily for 21 days with additional single dose of 551 mg, po on day 7; type: ADME, organism-based; conditions: in vivo, 504 h; outline: as §1
[7] = tested on: Homo sapiens; test: Volume of distribution ( 0 to 12 hrs) in healthy human blood at 500 mg, po twice daily coadministered with ritonavir 200 mg, po twice daily for 21 days with additional single dose of 551 mg, po on day 7; type: ADME, organism-based; conditions: in vivo; outline: as §1
[8] = tested on: Homo sapiens; test: Volume of distribution ( 0 to 12 hrs) in healthy human plasma at 500 mg, po twice daily coadministered with ritonavir 200 mg, po twice daily for 21 days with additional single dose of 551 mg, po on day 7; type: ADME, organism-based; conditions: in vivo; outline: as §1
[9] = Biodistribution in healthy human assessed as radioactive drug dose recovery in urine at 500 mg, po twice daily coadministered with ritonavir 200 mg, po twice daily for 21 days with additional single dose of 551 mg, po on day 7; type: ADME, organism-based; conditions: in vivo, 504 h
[10] = Biodistribution in healthy human excreta assessed as Tipranavir hydroxyl metabolite H-1 level at 500 mg, po twice daily coadministered with ritonavir 200 mg, po twice daily for 21 days with additional single dose of 551 mg, po on day 7; type: ADME, organism-based; conditions: in vivo, 504 h; outline: as §1
[11] = tested on: Homo sapiens; test: Tlast ( 0 to infinity) in healthy human blood at 500 mg, po twice daily coadministered with ritonavir 200 mg, po twice daily for 21 days with additional single dose of 551 mg, po on day 7; type: ADME, organism-based; conditions: in vivo, 504 h; outline: as §1
[12] = Biodistribution in healthy human assessed as radioactive drug dose recovery in feces at 500 mg, po twice daily coadministered with ritonavir 200 mg, po twice daily for 21 days with additional single dose of 551 mg, po on day 7; type: ADME, organism-based; conditions: in vivo, 504 h; outline: as §1
[13] = Biodistribution in healthy human feces assessed as Tipranavir oxidation metabolite H-2 level at 500 mg, po twice daily coadministered with ritonavir 200 mg, po twice daily for 21 days with additional single dose of 551 mg, po on day 7; type: ADME, organism-based; conditions: in vivo, 504 h; outline: as §1
[14] = Biodistribution in healthy human urine assessed as Tipranavir hydroxyl metabolite H-1 level at 500 mg, po twice daily coadministered with ritonavir 200 mg, po twice daily for 21 days with additional single dose of 551 mg, po on day 7; type: ADME, organism-based; conditions: in vivo, 504 h; outline: as §1
[15] = tested on: Homo sapiens; test: Tlast ( 0 to infinity) in healthy human plasma at 500 mg, po twice daily coadministered with ritonavir 200 mg, po twice daily for 21 days with additional single dose of 551 mg, po on day 7; type: ADME, organism-based; conditions: in vivo, 504 h; outline: as §1
[16] = tested on: Homo sapiens; test: Cmax ( 0 to 12 hrs) in healthy human plasma at 500 mg, po twice daily coadministered with ritonavir 200 mg, po twice daily for 21 days with additional single dose of 551 mg, po on day 7; type: ADME, organism-based; set-up: dose 500 mg, route oral; conditions: in vivo; outline: as §1
[17] = Biodistribution in healthy human excreta at 500 mg, po twice daily coadministered with ritonavir 200 mg, po twice daily for 21 days with additional single dose of 551 mg, po on day 7; type: ADME, organism-based; conditions: in vivo, 504 h; outline: as §1
[18] = Biodistribution in healthy human urine at 500 mg, po twice daily coadministered with ritonavir 200 mg, po twice daily for 21 days with additional single dose of 551 mg, po on day 7; type: ADME, organism-based; conditions: in vivo, 504 h; outline: as §1
[19] = Biodistribution in healthy human urine assessed as Tipranavir glucuronidation conjugate H-3 level at 500 mg, po twice daily coadministered with ritonavir 200 mg, po twice daily for 21 days with additional single dose of 551 mg, po on day 7; type: ADME, organism-based; conditions: in vivo, 504 h; outline: as §1
[20] = Biodistribution in healthy human excreta assessed as Tipranavir oxidation metabolite H-2 level at 500 mg, po twice daily coadministered with ritonavir 200 mg, po twice daily for 21 days with additional single dose of 551 mg, po on day 7; type: ADME, organism-based; conditions: in vivo, 504 h; outline: as §1
[21] = Biodistribution in healthy human sexcreta assessed as Tipranavir glucuronidation conjugate H-3 level at 500 mg, po twice daily coadministered with ritonavir 200 mg, po twice daily for 21 days with additional single dose of 551 mg, po on day 7; type: ADME, organism-based, Excreta; conditions: in vivo, 504 h; outline: as §1
[22] = Clearance life in healthy human at 500 mg, po twice daily coadministered with ritonavir 200 mg, po twice daily for 21 days with additional single dose of 551 mg, po on day 7; type: ADME, organism-based; conditions: in vivo; outline: as §1
[23] = tested on: Homo sapiens; test: Toxicity in healthy human at 500 mg, po twice daily coadministered with ritonavir 200 mg, po twice daily for 21 days with additional single dose of 551 mg, po on day 7; type: organism-based; conditions: in vivo, 504 h
[24] = Cmax in healthy human at 500 mg, po twice daily coadministered with ritonavir 200 mg, po twice daily for 21 days with additional single dose of 551 mg, po on day 7; type: ADME, organism-based; set-up: dose 500 mg, route oral; conditions: in vivo; outline: as §1
[25] = Half life in healthy human at 500 mg, po twice daily coadministered with ritonavir 200 mg, po twice daily for 21 days with additional single dose of 551 mg, po on day 7; type: ADME, organism-based; conditions: in vivo; outline: as §1
[26] = Tmax in healthy human at 500 mg, po twice daily coadministered with ritonavir 200 mg, po twice daily for 21 days with additional single dose of 551 mg, po on day 7; type: ADME, organism-based; conditions: in vivo; outline: as §1
[27] = tested on: Homo sapiens; test: Volume of distribution in healthy human at 500 mg, po twice daily coadministered with ritonavir 200 mg, po twice daily for 21 days with additional single dose of 551 mg, po on day 7; type: ADME, organism-based; conditions: in vivo, 504 h; outline: as §1
[28] = AUC (0 to 12 hrs) in healthy human at 500 mg, po twice daily coadministered with ritonavir 200 mg, po twice daily for 21 days with additional single dose of 551 mg, po on day 7; type: ADME, organism-based; set-up: dose 500 mg, time < 12 hr, route oral; conditions: plasma; outline: as §1
[29] = Drug level in healthy human at 500 mg, po twice daily coadministered with ritonavir 200 mg, po twice daily for 21 days with additional single dose of 551 mg, po on day 7 measured 12 hrs postdose; type: ADME, organism-based; conditions: plasma; outline: as §1

For `CCC[C@@]1(CCc2ccccc2)CC(O)=C([14C@H](CC)c2cccc(NS(=O)(=O)c3ccc(C(F)(F)F)cn3)c2)C(=O)O1`, which Drug uptake [1] is on record?
The Drug uptake was 0.05 µg/mL.

What about the Drug uptake [2] of the same compound?
The Drug uptake was 0.1 µg/mL.

What about the Drug uptake [3] of the same compound?
The Drug uptake was 3.2 %ID.

What about the Vd [4] of the same compound?
The Vd was 32.47 L.

And the Drug uptake [5]?
The Drug uptake was 75.3%.

What about the Vd [6] of the same compound?
The Vd was 44.23 L.

What about the Vd [7] of the same compound?
The Vd was 15.68 L.

And the Vd [8]?
Its Vd is 8.32 L.

What about the Drug uptake [9] of the same compound?
Its Drug uptake is 4.59%.

What about the Drug uptake [10] of the same compound?
The Drug uptake was 3.2 %ID.

And the Tlast [11]?
The Tlast was 64 h.

And the Drug uptake [12]?
The Drug uptake was 70.4%.

What about the Drug uptake [13] of the same compound?
The Drug uptake was 0.4 %ID.

And the Drug uptake [14]?
Its Drug uptake is < 0.1 %ID.

What about the Tlast [15] of the same compound?
The Tlast was 90.67 h.

And the Cmax [16]?
The Cmax was 90.5 µM.

And the Drug uptake [17]?
The Drug uptake was 53.5 %ID.

What about the Drug uptake [18] of the same compound?
Its Drug uptake is < 0.1 %ID.

And the Drug uptake [19]?
The Drug uptake was 0.5 %ID.

What about the Drug uptake [20] of the same compound?
Its Drug uptake is 0.4 %ID.

And the Drug uptake [21]?
The Drug uptake was 0.5 %ID.

With `CCC[C@@]1(CCc2ccccc2)CC(O)=C([C@H](CC)c2cccc(NS(=O)(=O)c3ccc(C(F)(F)F)cn3)c2)C(=O)O1` [TIPRANAVIR] as the compound, how does the CL/F [22] read?
Its CL/F is 24.5 mL/min.

What about the Activity [23] of the same compound?
Its Activity is “Non-toxic”.

What about the Cmax [24] of the same compound?
Its Cmax is 99.4 µM.

And the half-life [25]?
Its half-life is 4.6 h.

And the Tmax [26]?
The Tmax was 2.9 h.

And the Vd [27]?
The Vd was 9.6 L.

And the AUC(0-t) at 12 h [28]?
The AUC(0-t) at 12 h was 657 µM·h.

And the concentration at 12 h [29]?
Its concentration at 12 h is 25.9 µM.
